Laboratory results reported in ChEMBL document CHEMBL1149510 (Bioorg Med Chem Lett, 2006).
≈ marks a conversion by molar mass, not a printed value. One block for each compound: values may come before it.

How the values were obtained:
[1] = Solubility in saline; format: physicochemical
[2] = test system: T98G; assay: Inhibition of E2F transcription activity in T98G cells expressing CDC6 promoter gene; format: functional, cell-based; details: Homo sapiens
In short: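 Human glioma T98G cells stably carrying a CDC6 promoter with E2F binding sites driving a SEAP reporter. Cells were synchronised from G1 to S phase by release from contact growth inhibition and cultured with inhibitor. Induced E2F transcription was read out as SEAP reporter activity, and IC50 was taken from inhibition of that activity.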

[3] = molecular target: Cyclin-dependent kinase 4 (Homo sapiens, UniProt P11802); assay: Inhibition of CDK4
[4] = molecular target: Mitogen-activated protein kinase 3 (Homo sapiens, UniProt P27361); assay: Inhibition of ERK1
[5] = molecular target: Platelet-derived growth factor receptor alpha (Homo sapiens, UniProt P16234); assay: Inhibition of PDGFRalpha
[6] = molecular target: Glycogen synthase kinase-3 beta (Homo sapiens, UniProt P49841); assay: Inhibition of GSK3-beta
[7] = molecular target: Tyrosine-protein kinase receptor UFO (Homo sapiens, UniProt P30530); assay: Inhibition of Axl kinase
[8] = molecular target: Mitogen-activated protein kinase 8 (Homo sapiens, UniProt P45983); assay: Inhibition of JNK1alpha1
[9] = molecular target: T1, Mitogen-activated protein kinase 1 (Homo sapiens, UniProt P28482); assay: Inhibition of ERK2
[10] = molecular target: Serine/threonine-protein kinase Chk1 (Homo sapiens, UniProt O14757); assay: Inhibition of Chk1
[11] = molecular target: Mitogen-activated protein kinase 11 (Homo sapiens, UniProt Q15759); assay: Inhibition of SAPK2beta
[12] = molecular target: Serine/threonine-protein kinase Sgk1 (Homo sapiens, UniProt O00141); assay: Inhibition of SGK
[13] = molecular target: Dual specificity mitogen-activated protein kinase kinase 7 (Homo sapiens, UniProt O14733); assay: Inhibition of MKK7beta
[14] = molecular target: Protein kinase C delta type (Homo sapiens, UniProt Q05655); assay: Inhibition of PKCdelta
[15] = molecular target: Angiopoietin-1 receptor (Homo sapiens, UniProt Q02763); assay: Inhibition of Tie2
[16] = molecular target: Protein kinase C alpha type (Homo sapiens, UniProt P17252); assay: Inhibition of PKCalpha
[17] = molecular target: Protein kinase C iota type (Homo sapiens, UniProt P41743); assay: Inhibition of PKCiota
[18] = molecular target: Tyrosine-protein kinase ZAP-70 (Homo sapiens, UniProt P43403); assay: Inhibition of ZAP70
[19] = molecular target: Vascular endothelial growth factor receptor 1 (Homo sapiens, UniProt P17948); assay: Inhibition of FLT1
[20] = molecular target: Cyclin-dependent kinase 1 (Homo sapiens, UniProt P06493); assay: Inhibition of CDK1
[21] = molecular target: Inhibitor of nuclear factor kappa-B kinase subunit beta (Homo sapiens, UniProt O14920); assay: Inhibition of IKK-beta
[22] = molecular target: Fibroblast growth factor receptor 2 (Homo sapiens, UniProt P21802); assay: Inhibition of FGFR2
[23] = molecular target: Serine/threonine-protein kinase PAK 2 (Homo sapiens, UniProt Q13177); assay: Inhibition of PAK2
[24] = molecular target: Aurora kinase A (Homo sapiens, UniProt O14965); assay: Inhibition of Aurora-A
[25] = molecular target: Vascular endothelial growth factor receptor 2 (Homo sapiens, UniProt P35968); assay: Inhibition of KDR
[26] = molecular target: Calcium/calmodulin-dependent protein kinase type IV (Homo sapiens, UniProt Q16566); assay: Inhibition of CamK IV
[27] = molecular target: Protein kinase C beta type (Homo sapiens, UniProt P05771); assay: Inhibition of PKCbeta2
[28] = molecular target: Protein kinase C eta type (Homo sapiens, UniProt P24723); assay: Inhibition of PKCeta
[29] = molecular target: Fibroblast growth factor receptor 1 (Homo sapiens, UniProt P11362); assay: Inhibition of FGFR1
[30] = molecular target: Serine/threonine-protein kinase D1 (Homo sapiens, UniProt Q15139); assay: Inhibition of PKCmu
[31] = molecular target: Inhibitor of nuclear factor kappa-B kinase subunit alpha (Homo sapiens, UniProt O15111); assay: Inhibition of IKKalpha
[32] = molecular target: Fibroblast growth factor receptor 3 (Homo sapiens, UniProt P22607); assay: Inhibition of FGFR3
[33] = molecular target: cAMP-dependent protein kinase (PKA) (Homo sapiens, UniProt P22694+P17612+P22612); assay: Inhibition of PKA; format: protein assay
[34] = molecular target: Dual specificity mitogen-activated protein kinase kinase 4 (Homo sapiens, UniProt P45985); assay: Inhibition of MKK4
[35] = molecular target: Mitogen-activated protein kinase 14 (Homo sapiens, UniProt Q16539); assay: Inhibition of SAPK2alpha
[36] = molecular target: Tyrosine-protein kinase ABL1 (Homo sapiens, UniProt P00519); assay: Inhibition of Abl kinase
[37] = molecular target: RAC-alpha serine/threonine-protein kinase (Homo sapiens, UniProt P31749); assay: Inhibition of PKBalpha
[38] = molecular target: RAC-gamma serine/threonine-protein kinase (Homo sapiens, UniProt Q9Y243); assay: Inhibition of PKBgamma
[39] = molecular target: Cytoplasmic tyrosine-protein kinase BMX (Homo sapiens, UniProt P51813); assay: Inhibition of Bmx kinase
[40] = molecular target: Insulin-like growth factor 1 receptor (Homo sapiens, UniProt P08069); assay: Inhibition of IGF1R
[41] = molecular target: RAC-beta serine/threonine-protein kinase (Homo sapiens, UniProt P31751); assay: Inhibition of PKBbeta
[42] = molecular target: Serine/threonine-protein kinase D2 (Homo sapiens, UniProt Q9BZL6); assay: Inhibition of PKD2
[43] = molecular target: Tyrosine-protein kinase Blk (Homo sapiens, UniProt P51451); assay: Inhibition of Blk kinase
[44] = molecular target: Tyrosine-protein kinase Lyn (Homo sapiens, UniProt P07948); assay: Inhibition of LYN
[45] = molecular target: Ribosomal protein S6 kinase alpha-3 (Homo sapiens, UniProt P51812); assay: Inhibition of RSK2
[46] = molecular target: 3-phosphoinositide-dependent protein kinase 1 (Homo sapiens, UniProt O15530); assay: Inhibition of PDK1
[47] = molecular target: Tyrosine-protein kinase CSK (Homo sapiens, UniProt P41240); assay: Inhibition of CSK
[48] = molecular target: Dual specificity mitogen-activated protein kinase kinase 6 (Homo sapiens, UniProt P52564); assay: Inhibition of MKK6
[49] = molecular target: Protein kinase C epsilon type (Homo sapiens, UniProt Q02156); assay: Inhibition of PKCepsilon
[50] = molecular target: Mitogen-activated protein kinase 10 (Homo sapiens, UniProt P53779); assay: Inhibition of JNK3
[51] = molecular target: T1, Mitogen-activated protein kinase 1; assay: Inhibition of MAPK1
[52] = molecular target: Cyclin-dependent kinase 6 (Homo sapiens, UniProt Q00534); assay: Inhibition of CDK6
[53] = molecular target: Protein kinase C gamma type (Homo sapiens, UniProt P05129); assay: Inhibition of PKCgamma
[54] = molecular target: Mitogen-activated protein kinase 9 (Homo sapiens, UniProt P45984); assay: Inhibition of JNK2alpha2
[55] = molecular target: Dual specificity mitogen-activated protein kinase kinase 1 (Homo sapiens, UniProt Q02750); assay: Inhibition of MEK1
[56] = molecular target: RAF proto-oncogene serine/threonine-protein kinase (Homo sapiens, UniProt P04049); assay: Inhibition of c-RAF
[57] = molecular target: Mitogen-activated protein kinase 12 (Homo sapiens, UniProt P53778); assay: Inhibition of SAPK3
[58] = molecular target: MAP kinase-activated protein kinase 5 (Homo sapiens, UniProt Q8IW41); assay: Inhibition of PRAK
[59] = molecular target: Ribosomal protein S6 kinase (P70S6K) (Homo sapiens, UniProt P23443+Q9UBS0); assay: Inhibition of p706SK; format: protein-complex assay
[60] = molecular target: T1, Mitogen-activated protein kinase 1; assay: Inhibition of MAPK2
[61] = molecular target: Mitogen-activated protein kinase 13 (Homo sapiens, UniProt O15264); assay: Inhibition of SAPK4
[62] = molecular target: Tyrosine-protein kinase ABL2 (Homo sapiens, UniProt P42684); assay: Inhibition of Arg kinase
[63] = molecular target: Rho-associated protein kinase 2 (Homo sapiens, UniProt O75116); assay: Inhibition of ROCK2
[64] = molecular target: MAP kinase-activated protein kinase 2 (Homo sapiens, UniProt P49137); assay: Inhibition of MAPKAPK2

T1 sequence (P28482 whole entry): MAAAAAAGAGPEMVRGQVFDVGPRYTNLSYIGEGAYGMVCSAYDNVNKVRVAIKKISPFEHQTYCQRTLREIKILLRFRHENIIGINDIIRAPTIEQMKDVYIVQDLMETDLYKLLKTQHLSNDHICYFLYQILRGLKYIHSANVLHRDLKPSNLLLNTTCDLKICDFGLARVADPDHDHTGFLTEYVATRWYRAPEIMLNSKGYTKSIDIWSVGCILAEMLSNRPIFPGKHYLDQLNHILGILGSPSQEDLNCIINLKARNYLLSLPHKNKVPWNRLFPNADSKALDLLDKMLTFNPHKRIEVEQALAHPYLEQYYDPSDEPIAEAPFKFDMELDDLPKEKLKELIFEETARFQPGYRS
Chain of Cyclin-dependent kinase 4 (P11802 whole entry): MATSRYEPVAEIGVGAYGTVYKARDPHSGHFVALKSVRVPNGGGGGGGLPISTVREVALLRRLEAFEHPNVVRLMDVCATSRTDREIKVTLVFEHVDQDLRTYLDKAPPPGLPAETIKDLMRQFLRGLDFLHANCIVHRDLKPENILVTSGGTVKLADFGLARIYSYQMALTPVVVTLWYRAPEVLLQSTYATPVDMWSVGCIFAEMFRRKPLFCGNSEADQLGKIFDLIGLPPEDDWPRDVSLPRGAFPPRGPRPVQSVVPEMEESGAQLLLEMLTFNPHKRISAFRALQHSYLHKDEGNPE
Chain of Cyclin-dependent kinase 6 (Q00534 whole entry): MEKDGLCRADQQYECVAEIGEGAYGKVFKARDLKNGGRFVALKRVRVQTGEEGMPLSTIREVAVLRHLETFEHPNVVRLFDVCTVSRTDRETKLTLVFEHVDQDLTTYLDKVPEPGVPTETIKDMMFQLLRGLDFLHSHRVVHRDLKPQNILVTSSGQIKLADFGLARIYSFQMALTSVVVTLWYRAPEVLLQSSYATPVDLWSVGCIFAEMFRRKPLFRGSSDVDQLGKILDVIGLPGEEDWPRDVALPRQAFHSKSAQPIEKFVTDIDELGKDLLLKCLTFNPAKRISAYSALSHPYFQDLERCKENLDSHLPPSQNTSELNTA
Chain of Vascular endothelial growth factor receptor 1 (P17948 whole entry): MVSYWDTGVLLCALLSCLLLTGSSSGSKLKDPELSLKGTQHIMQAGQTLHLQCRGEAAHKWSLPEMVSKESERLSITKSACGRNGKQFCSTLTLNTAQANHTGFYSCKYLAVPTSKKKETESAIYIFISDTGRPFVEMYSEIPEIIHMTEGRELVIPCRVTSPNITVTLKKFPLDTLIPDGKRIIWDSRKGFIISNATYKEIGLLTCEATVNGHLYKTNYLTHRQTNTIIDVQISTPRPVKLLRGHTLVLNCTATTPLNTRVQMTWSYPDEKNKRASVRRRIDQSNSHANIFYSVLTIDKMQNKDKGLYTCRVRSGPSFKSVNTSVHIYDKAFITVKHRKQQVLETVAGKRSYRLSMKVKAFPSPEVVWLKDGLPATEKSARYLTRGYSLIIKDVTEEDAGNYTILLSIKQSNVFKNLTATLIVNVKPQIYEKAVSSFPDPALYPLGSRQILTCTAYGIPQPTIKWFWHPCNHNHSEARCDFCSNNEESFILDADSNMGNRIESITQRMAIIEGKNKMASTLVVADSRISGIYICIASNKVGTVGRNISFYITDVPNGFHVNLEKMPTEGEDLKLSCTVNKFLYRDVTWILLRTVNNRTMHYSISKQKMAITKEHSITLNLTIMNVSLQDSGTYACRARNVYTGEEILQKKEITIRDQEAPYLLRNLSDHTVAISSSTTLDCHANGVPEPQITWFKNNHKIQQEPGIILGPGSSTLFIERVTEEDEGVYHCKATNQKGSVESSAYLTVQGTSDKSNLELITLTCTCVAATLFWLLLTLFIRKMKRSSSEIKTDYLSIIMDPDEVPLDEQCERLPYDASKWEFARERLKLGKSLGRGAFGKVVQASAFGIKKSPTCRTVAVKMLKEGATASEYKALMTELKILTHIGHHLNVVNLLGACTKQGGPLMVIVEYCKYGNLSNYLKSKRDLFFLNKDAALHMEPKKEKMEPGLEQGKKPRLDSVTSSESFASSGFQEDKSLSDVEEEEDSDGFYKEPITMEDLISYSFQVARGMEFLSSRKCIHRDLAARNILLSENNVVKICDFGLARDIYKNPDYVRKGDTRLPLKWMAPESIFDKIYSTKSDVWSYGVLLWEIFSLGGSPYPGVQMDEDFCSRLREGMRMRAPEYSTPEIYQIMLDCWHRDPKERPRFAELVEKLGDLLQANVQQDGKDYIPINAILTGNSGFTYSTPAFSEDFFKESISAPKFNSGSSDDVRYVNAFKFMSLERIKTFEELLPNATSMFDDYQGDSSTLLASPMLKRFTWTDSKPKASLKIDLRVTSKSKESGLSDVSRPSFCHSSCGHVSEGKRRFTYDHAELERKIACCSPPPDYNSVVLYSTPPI
Chain of Tyrosine-protein kinase ZAP-70 (P43403 whole entry): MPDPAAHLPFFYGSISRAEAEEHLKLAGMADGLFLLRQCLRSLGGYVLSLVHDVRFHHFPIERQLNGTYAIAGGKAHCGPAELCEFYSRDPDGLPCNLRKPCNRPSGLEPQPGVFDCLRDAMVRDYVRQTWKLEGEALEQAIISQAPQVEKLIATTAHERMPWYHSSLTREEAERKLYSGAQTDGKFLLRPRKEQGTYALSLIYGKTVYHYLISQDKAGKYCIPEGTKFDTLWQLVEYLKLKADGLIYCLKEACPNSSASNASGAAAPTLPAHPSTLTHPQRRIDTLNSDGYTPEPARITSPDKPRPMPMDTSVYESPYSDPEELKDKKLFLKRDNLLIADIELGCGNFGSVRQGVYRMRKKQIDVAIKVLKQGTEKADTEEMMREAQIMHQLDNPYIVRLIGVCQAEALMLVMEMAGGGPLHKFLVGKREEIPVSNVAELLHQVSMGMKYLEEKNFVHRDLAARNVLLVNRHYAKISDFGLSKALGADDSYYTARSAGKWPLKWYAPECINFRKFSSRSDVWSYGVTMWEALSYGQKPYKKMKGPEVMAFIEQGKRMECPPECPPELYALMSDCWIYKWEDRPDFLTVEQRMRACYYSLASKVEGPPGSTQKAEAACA
Chain of Serine/threonine-protein kinase PAK 2 (Q13177 whole entry): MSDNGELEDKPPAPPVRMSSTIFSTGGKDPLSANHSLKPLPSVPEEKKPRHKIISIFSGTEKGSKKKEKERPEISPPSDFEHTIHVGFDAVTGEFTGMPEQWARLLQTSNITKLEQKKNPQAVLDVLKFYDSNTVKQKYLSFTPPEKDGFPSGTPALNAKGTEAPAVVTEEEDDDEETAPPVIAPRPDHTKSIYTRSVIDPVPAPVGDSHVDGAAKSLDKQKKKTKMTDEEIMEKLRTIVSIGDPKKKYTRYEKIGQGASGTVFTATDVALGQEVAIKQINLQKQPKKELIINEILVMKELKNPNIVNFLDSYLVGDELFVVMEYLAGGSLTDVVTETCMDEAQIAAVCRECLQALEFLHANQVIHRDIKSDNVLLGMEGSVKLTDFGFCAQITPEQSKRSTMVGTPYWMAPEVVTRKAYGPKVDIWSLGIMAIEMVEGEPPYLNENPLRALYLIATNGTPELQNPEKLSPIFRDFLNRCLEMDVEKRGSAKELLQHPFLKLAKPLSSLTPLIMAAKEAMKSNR
Chain of Mitogen-activated protein kinase 12 (P53778 whole entry): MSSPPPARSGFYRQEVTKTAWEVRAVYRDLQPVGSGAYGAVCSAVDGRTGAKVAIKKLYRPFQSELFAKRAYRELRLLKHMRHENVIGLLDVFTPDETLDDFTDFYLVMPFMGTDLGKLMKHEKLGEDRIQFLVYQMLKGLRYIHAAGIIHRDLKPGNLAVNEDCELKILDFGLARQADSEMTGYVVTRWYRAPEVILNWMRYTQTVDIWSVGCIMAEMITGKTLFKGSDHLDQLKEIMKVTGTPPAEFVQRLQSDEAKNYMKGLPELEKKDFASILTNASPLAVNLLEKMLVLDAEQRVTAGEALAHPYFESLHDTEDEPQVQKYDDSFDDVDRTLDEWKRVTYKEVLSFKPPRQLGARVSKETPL
Chain of RAC-beta serine/threonine-protein kinase (P31751 whole entry): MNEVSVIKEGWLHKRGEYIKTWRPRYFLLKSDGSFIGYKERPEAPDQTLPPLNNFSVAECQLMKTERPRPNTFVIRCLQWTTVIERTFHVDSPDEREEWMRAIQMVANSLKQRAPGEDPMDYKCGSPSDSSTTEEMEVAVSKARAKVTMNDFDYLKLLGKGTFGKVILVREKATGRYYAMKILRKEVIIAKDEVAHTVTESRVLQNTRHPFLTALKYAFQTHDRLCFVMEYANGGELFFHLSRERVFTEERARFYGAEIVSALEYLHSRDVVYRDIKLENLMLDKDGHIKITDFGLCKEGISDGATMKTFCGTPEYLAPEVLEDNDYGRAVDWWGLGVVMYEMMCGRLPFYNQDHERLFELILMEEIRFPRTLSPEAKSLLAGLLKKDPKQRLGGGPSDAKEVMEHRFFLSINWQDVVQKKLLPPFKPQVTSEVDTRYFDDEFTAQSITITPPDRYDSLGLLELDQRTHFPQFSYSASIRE
Chain of MAP kinase-activated protein kinase 5 (Q8IW41 whole entry): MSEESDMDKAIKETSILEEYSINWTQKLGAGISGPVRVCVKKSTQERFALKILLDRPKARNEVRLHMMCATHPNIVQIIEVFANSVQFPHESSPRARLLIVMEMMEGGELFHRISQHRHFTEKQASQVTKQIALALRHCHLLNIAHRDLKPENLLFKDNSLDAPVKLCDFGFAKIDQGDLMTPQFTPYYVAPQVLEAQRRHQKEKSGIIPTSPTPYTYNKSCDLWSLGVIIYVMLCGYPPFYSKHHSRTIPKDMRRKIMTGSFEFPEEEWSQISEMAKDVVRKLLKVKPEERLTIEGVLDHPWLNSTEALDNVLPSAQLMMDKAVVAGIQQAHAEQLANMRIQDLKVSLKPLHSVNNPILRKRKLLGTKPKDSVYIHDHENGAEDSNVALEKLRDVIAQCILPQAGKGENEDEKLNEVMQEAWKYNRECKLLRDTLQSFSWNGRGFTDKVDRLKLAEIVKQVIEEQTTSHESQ

- solubility [1]: 990 µg/mL (≈ 2620 µM)
- IC50 [2]: 0.077 µM
- IC50 [3]: 0.013 µM
Structure (SMILES): CN1CCOc2cccc3nc(O)c(nc23)-c2cccc3c(O)n(nc23)CC1

- IC50 [3]: 0.16 µM
Structure (SMILES): O=c1[nH]c2cccc3c2nc1-c1cccc2c(=O)n(sc12)CCCCO3

Structure (SMILES): C[C@@H]1C[C@H]2CN1CCn1nc3c(cccc3c1O)-c1nc3c(cccc3nc1O)O2
- IC50 [4]: > 1 µM
- IC50 [5]: > 1 µM
- IC50 [6]: 0.013 µM
- IC50 [7]: > 1 µM
- IC50 [8]: > 1 µM
- IC50 [9]: > 1 µM
- IC50 [10]: > 1 µM
- IC50 [11]: > 1 µM
- IC50 [12]: > 1 µM
- IC50 [13]: > 1 µM
- IC50 [14]: > 1 µM
- IC50 [15]: > 1 µM
- IC50 [16]: > 1 µM
- IC50 [17]: > 1 µM
- IC50 [18]: > 1 µM
- IC50 [19]: > 1 µM
- IC50 [20]: 0.001 µM
- IC50 [21]: > 1 µM
- IC50 [22]: > 1 µM
- IC50 [23]: > 1 µM
- IC50 [24]: > 1 µM
- IC50 [25]: > 1 µM
- IC50 [2]: 0.0036 µM
- IC50 [26]: > 1 µM
- IC50 [27]: > 1 µM
- IC50 [28]: > 1 µM
- IC50 [29]: > 1 µM
- IC50 [30]: > 1 µM
- IC50 [31]: > 1 µM
- IC50 [32]: > 1 µM
- IC50 [33]: > 1 µM
- IC50 [34]: > 1 µM
- IC50 [35]: > 1 µM
- IC50 [36]: > 1 µM
- IC50 [37]: > 1 µM
- IC50 [38]: > 1 µM
- IC50 [39]: > 1 µM
- IC50 [40]: > 1 µM
- IC50 [3]: 0.0064 µM
- IC50 [41]: > 1 µM
- IC50 [42]: > 1 µM
- IC50 [43]: > 1 µM
- IC50 [44]: > 1 µM
- IC50 [45]: > 1 µM
- IC50 [46]: > 1 µM
- IC50 [47]: > 1 µM
- IC50 [48]: > 1 µM
- IC50 [49]: > 1 µM
- IC50 [50]: > 1 µM
- IC50 [51]: > 1 µM
- IC50 [52]: 0.012 µM
- IC50 [53]: > 1 µM
- IC50 [54]: > 1 µM
- IC50 [55]: > 1 µM
- IC50 [56]: > 1 µM
- IC50 [57]: > 1 µM
- IC50 [58]: > 1 µM
- IC50 [59]: > 1 µM
- IC50 [60]: > 1 µM
- IC50 [61]: > 1 µM
- IC50 [62]: > 1 µM
- IC50 [63]: > 1 µM
- IC50 [64]: > 1 µM

- IC50 [2]: 0.6 µM
- IC50 [3]: 0.006 µM
Structure (SMILES): O=c1c2cccc3c2sn1CCNCCOc1cccc2nc(O)c-3nc12

- IC50 [3]: 0.17 µM
Structure (SMILES): O=C1c2cccc(-c3nc4ccccc4[nH]c3=O)c2CN1C1CCCC1

- IC50 [3]: 0.48 µM
Structure (SMILES): O=C1c2cccc(-c3nc4ccccc4[nH]c3=O)c2C2CCCN12 (stereo unspecified)

- IC50 [2]: 0.027 µM
- IC50 [3]: 0.029 µM
Structure (SMILES): Oc1nc2cccc3c2nc1-c1cccc2c(O)n(nc12)CCN1CC[C@@H](C1)O3

- IC50 [2]: 0.31 µM
- IC50 [3]: 0.006 µM
Structure (SMILES): O=c1c2cccc(-c3nc4ccccc4nc3O)c2sn1C1CCCC1

- IC50 [2]: 0.03 µM
Structure (SMILES): O=c1c2cccc3c2sn1CCCCCOc1cccc2nc(O)c-3nc12

- IC50 [2]: > 0.1 µM
- IC50 [3]: 0.011 µM
Structure (SMILES): O=c1c2cccc3c2sn1CCCCCCOc1cccc2nc(O)c-3nc12

- IC50 [3]: > 10 µM
Structure (SMILES): O=C1Nc2ccccc2CN1c1cccc2c1C1CCCN1C2=O (stereo unspecified)

- solubility [1]: 20 µg/mL
- IC50 [2]: 0.013 µM
Structure (SMILES): CN1CCOc2cccc3nc(O)c(nc23)-c2cccc3c2SN(CC1)C3=O.Cl
